Assay outcomes: PubChem, Broad Institute
Sampled rows, rich in hits. Any-hit rate of the full collection: about 1.7%.
F508del corr: F508del CFTR correction, initial screen, CFBE line, single point; 0.36% of 350,000 active; activity (quench increase), % at 7.58 µM; CFBE cells, YFP halide quenching; stimulated with forskolin plus potentiator P3; % fluorescence drop versus neutral controls;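 active means mean added fluorescence quench of at least 8% versus neutral control, with both replicates also reaching 8%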;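 further: cells transiently co-express mutant CFTR-F508del with the halide-sensitive YFP; corrector assay measuring rescue of mutant channel to the surface after 24 h compound exposure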
Ecoli rRNA inh: reduced GFP signal of wild-type E. coli, primary screen, bacterial rRNA inhibitor project, GFP/RFP fluorescence, OD600, single point. E. coli WT GFP vs humanized-ribosome RFP mutants, 24 h; active compounds read low; DMSO median 0, no signal -100. GFP signal change (wild-type ribosome), % (no concentration beside the values). 1.6% of 350,000 active;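 active means significant combined selectivity score with lowered wild-type GFP, culture density cut under 30%, mutant RFP and density less affected; inactive means any of these conditions unmet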
Cneo AK release: Cryptococcus neoformans cell lysis inducers, primary screen, AK release luminescence, single concentration | C. neoformans lysis, adenylate kinase release luminescence, 4 h; normalised: neutral wells 0, clomiphene wells 100 | lysis activity, % at 15 µM | 0.2% of 360,000 active | AID 651654, 2012;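 active means mean lysis activity across replicates of at least 80%, whatever share of replicates individually reach that level; inactive means mean lysis activity below 80%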
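Schedule: static 4 h at 37 °C with compound, 1 h detection; system: C. neoformans cells; benchmarks: Clomiphene as positive control; buffer or medium: fresh YPD medium; measure: luminescence rise reflecting yeast cell lysis; measured by: luminescent adenylate kinase detection reagent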
CaV13 FRET inh: Primary screen for inhibitors of IQ motif and Ca2+-dependent inactivation inhibitor domain binding in CACNA1D, Förster resonance energy transfer in living cells, …; HEK cells, CFP/YFP FRET ICDI-IQ, plate reader, 10 min; percent FRET-ratio fall versus neutral wells; inhibition, % at 12.3 µM; 0.098% of 340,000 active; AID 743397;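 active means mean replicate inhibition of at least 30% and at least 1% of replicates passing that level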;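 further: 0% = median of the neutral control wells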
* marks the source's active call; other numbers are inactive results; · = no result shown; + = active, no number.

SMILES | F508del corr | Ecoli rRNA inh | Cneo AK release | CaV13 FRET inh
Cc1ccc(S(=O)(=O)N[C@@H]2CC[C@@H](CCn3cc(-c4ccccc4F)nn3)O[C@H]2CO)cc1 | -8.4 | 0.0 | 1.2 | ·
C[C@H](CO)N1C[C@H](C)[C@H](CN(C)S(=O)(=O)c2cn(C)cn2)Oc2ccc(NC(=O)C3CCCCC3)cc2C1=O | 0.1 | 0.7 | -5.7 | ·
COc1cccc(/C=N/NC(=O)c2c(-c3ccccc3)noc2C)c1O | · | · | · | -5.0
CC(=NNC(=S)N1CC2CCC(CC2)C1)c1ccccn1 | 5.5 | 6.4 | 2.1 | -7.3
CN(c1ccccc1)S(=O)(=O)c1ccc(Cl)c(C(=O)OCC(=O)c2c(N)n(C)c(=O)n(C)c2=O)c1 | -0.9 | -21.1* | -1.4 | -5.9
O=C(CCC(=O)Nc1ccc(Br)cc1)N/N=C/c1ccccc1O | 2.4 | -15.3* | 0.4 | -4.4
Cn1cc(/C=C2\SC(=O)N(c3ccccc3)C2=O)c2ccccc21 | · | · | 1.9 | -5.4
Cc1cc(C(=O)CN2CCN(CC(=O)Nc3ccc(F)cc3)CC2)c(C)n1C1CC1 | 22.6* | 13.2 | -7.4 | -5.7
CN1C[C@H]2[C@@H](c3ccccc31)[C@@H](CO)N2C(=O)C1CCCCC1 | 1.7 | -0.4 | -1.3 | ·
Cc1ccc(S(=O)(=O)Nc2ccc3c(c2)C(=O)N([C@@H](C)CO)C[C@H](C)[C@@H](CN(C)C(=O)Nc2c(C)noc2C)OCCCC[C@H](C)O3)cc1 | -0.1 | 0.2 | -1.4 | ·
Nc1ccccc1-c1nc2ccccc2[nH]c1=O | -1.0 | 3.9 | -4.0 | -17.8
C[C@@H]1CN([C@@H](C)CO)C(=O)c2cc(NS(C)(=O)=O)ccc2O[C@@H](C)CCCCO[C@H]1CN(C)Cc1ccccc1 | -0.8 | 3.9 | · | ·
CN(Cc1ccccc1)CC1CC(c2ccccc2)OC(c2ccc(NC(=O)CCCCCCC(=O)O)cc2)O1 (stereo not drawn) | 3.8 | · | -8.6 | ·
COc1cccc(CNC(=S)Nc2cccc(Cl)c2C)c1 | 2.5 | -16.6 | 7.8 | -9.3
COc1ccccc1CN1CC[C@H]2[C@H](CO)Nc3ccc(C#Cc4ccccc4)cc3[C@H]21 | 0.8 | -54.9 | 115.2* | ·
COCC(=O)N(C)C[C@H]1Oc2ncc(C3=CCCCC3)cc2C(=O)N([C@@H](C)CO)C[C@@H]1C | -1.8 | 2.6 | 1.5 | ·
C[C@H](CO)N1C[C@H](C)[C@@H](CN(C)CC2CC2)Oc2ccc(N(C)C)cc2CC1=O | -0.5 | -0.9 | 1.7 | ·
CCOC(=O)N1CCN(C(=O)COc2cccc3c2CCN(Cc2cccc(C)c2)C3=O)CC1 | · | -25.2* | · | -3.5
CCC(=O)NC(c1ccccc1)c1c(O)ccc2ccccc12 (stereo not drawn) | -1.4 | -32.5* | 5.0 | -18.4
O=C(NC(=O)c1ccccc1)Nc1ccc(-c2cnco2)cc1 | 5.3 | 16.4 | 1.3 | -20.6
CC(C)N1C(=O)[C@@]2(Cc3ccccc31)c1ccccc1C(=O)N(Cc1ccccc1)[C@H]2c1ccc(CO)cc1 | -0.2 | · | 6.2 | ·
O=C1C(c2ccccc2)c2ccccc2N1Cc1ccccc1 (stereo not drawn) | -11.2 | -20.2* | 0.0 | -4.8
COc1cc(C(=O)OCCc2cc3ccccc3c(=O)o2)cc(OC)c1OC | 11.2* | -39.2 | 5.8 | -6.0
Cc1nn(-c2ccccc2)c(C)c1NC(=O)COc1ccc(C#N)cc1 | · | 10.2 | 2.9 | -18.8
CO[C@@H]1CN(C)C(=O)c2ccc(NC(C)=O)cc2OC[C@@H](C)N(C(=O)Cc2cccnc2)C[C@H]1C | -1.1 | 3.3 | 97.4* | ·
SMILES | F508del corr | Ecoli rRNA inh | Cneo AK release | CaV13 FRET inh
CN(C)/C=C1\C=C2C(=O)c3ccccc3N2C1=O | 31.8* | 10.0 | · | -22.2
CS(=O)(=O)Nc1ccc2c(c1)[C@H]1C[C@H](CC(=O)NCc3ccc(Cl)cc3)O[C@H](CO)[C@H]1O2 | -1.2 | -5.2 | 59.8 | ·
CCCC(O)C#Cc1cnc2c(c1)C(=O)N([C@H](C)CO)C[C@H](C)[C@H](CN(C)Cc1cccc(C)c1)O2 (stereo partly drawn) | 0.8 | 5.5 | 5.3 | ·
CC(=O)Nc1nc(NC(=O)C(Cl)(Cl)Cl)n(-c2ccccc2)n1 | 2.6 | -22.7* | · | 0.6
NC(=O)COC(=O)CSc1cccc2cccc(Cl)c12 | -4.4 | -29.1* | · | ·
C[C@@H]1CN([C@H](C)CO)S(=O)(=O)c2ccc(C#Cc3ccc(F)cc3)cc2O[C@H]1CN(C)C(=O)NC1CCCC1 | 1.0 | -2.7 | 82.4* | ·
COc1cc(C(=O)c2ccc3c(c2)OCO3)cc(OC)c1OC | 2.0 | -5.9 | -2.5 | -8.0
CN(CC(=O)Nc1ccc(Cl)cc1)CC(=O)Nc1cc(Cl)ccc1C#N | -2.4 | -38.2* | -0.4 | -6.9
